Compound activity deposited in PubChem by several laboratories.
TbMetRS inhib – T. brucei MetRS inhibitors, primary screen, biochemical, luminescence; methionyl-tRNA synthetase (Trypanosoma brucei brucei); purified T. brucei MetRS, ATP depletion, Kinase-Glo luminescence; inhibition, % at 11.9 µM; actives 0.4% (n = 360,000);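 active means inhibition above a per-plate cutoff of the control wells' mean inhibition plus 3 SD, cut at about 5.5% in these data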;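 further: 0% = DMSO wells median and 100% = median of wells with control inhibitor compound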
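Measured by: Kinase-Glo luciferase luminescence reporting remaining unconsumed ATP. Material: purified T. brucei MetRS enzyme. Doses: 11.9 µM compound single dose, 0.9% DMSO. Medium: HEPES buffer containing pyrophosphatase, BSA, spermine, DTT. Times: 15 min preincubation, 2 h reaction, all 25 °C. Reagent: methionine, ATP and bulk E. coli tRNA.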
MC4R ag barr – MC4R agonists recruiting beta-arrestin, primary screen, cell-based, luminescence, agonist arm of biased-ligand search | Melanocortin receptor 4 (Homo sapiens), P32245 | U2OS MC4R beta-arrestin complementation; percent of melanotan II response, DMSO zero | activation, % at 8.9 µM | actives 0.98% (n = 360,000) | AID 540308, 2011;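 active means activation above a per-plate cutoff, the mean activation of sample wells on that plate plus 3 SD, cut at about 8% in these data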
Target sequence (P32245 whole entry, looked up): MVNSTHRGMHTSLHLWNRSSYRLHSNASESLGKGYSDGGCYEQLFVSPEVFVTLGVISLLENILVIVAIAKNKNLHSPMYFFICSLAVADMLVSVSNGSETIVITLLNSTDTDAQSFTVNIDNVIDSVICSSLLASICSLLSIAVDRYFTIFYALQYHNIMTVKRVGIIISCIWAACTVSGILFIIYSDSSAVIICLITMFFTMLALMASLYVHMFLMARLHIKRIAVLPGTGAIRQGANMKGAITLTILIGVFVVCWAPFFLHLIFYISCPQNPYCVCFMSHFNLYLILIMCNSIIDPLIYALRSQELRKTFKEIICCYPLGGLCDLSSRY
Bfl-1 A1 inh – caspase 3/7 activation in MEF A1-2A-BIM cells, primary screen, A1 inhibitor project, cell-based, luminescence, HTS; actives 0.066% (n = 330,000); Caspase-Glo 3/7 luminescence, 3 h; percent of clofoctol response, vehicle zero; caspase activation, % (concentration not given with the values);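 active means over half of replicate activation scores above 10%, or exactly half above 10 with the replicate mean above 10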
MC4R antagonist – MC4R antagonists of cAMP signaling, primary screen, cell-based, TR-FRET, antagonist arm of biased-ligand search | Melanocortin receptor 4 (Homo sapiens), P32245 | actives 0.48% (n = 360,000) | inhibition, % at 6.5 µM | MC4R-expressing cells, MTII-stimulated cAMP, LANCE TR-FRET;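 active means inhibition above its plate's cutoff, the mean of tested wells on that plate plus 3 SD, cut at about 29% in these data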;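 further: 0% = Melanotan II alone and 100% = Melanotan II plus saturating MCL0020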
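System – human MC4R-expressing U2OS cells · Also added – Melanotan II · Dosing – one concentration, 6.5 µM nominal · Timing – 30-min compound, 1-h challenge, 1-h detection, room temperature · Measured by – Eu-cAMP/anti-cAMP TR-FRET, emission 671 nm · Replicates – singlicate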
NLRP3 yeast inh – NALP3 inflammasome inhibitors in reconstituted yeast, primary screen, luminescence, uHTS | Yeast reconstituted NLRP3/ASC/caspase-1, beta-gal luminescence, 24 h | inhibition, % at 10 µM | actives 0.39% (n = 330,000);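 active means inhibition of 50% or more; inactive means inhibition below 50%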;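 further: plate controls were induced DMSO wells for no effect and uninduced yeast grown without galactose for full effect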
NALP1 yeast inh – NALP1 inflammasome inhibitors in reconstituted yeast, colorimetric, S. cerevisiae, triplicate retest; S. cerevisiae NALP1/ASC/caspase-1 growth, X-gal OD620, 72 h; inhibition, % at 10 µM; actives 0.61% (n = 280,000); AID 2071, 2009; in the data active means inhibition mostly above about 24%, no sharp cut-off; inactive means mostly below about 32%
TbMetRS confirm – T. brucei MetRS inhibitors, confirmation, biochemical, luminescence. shares compounds with TbMetRS inhib. actives 93% (n = 1,400). AID 624412, 2012. inhibition, % at 11.9 µM. T. brucei MetRS enzyme, luminescence (ATP depletion); in the data active means inhibition above about 7%
Jurkat cytotox – Jurkat T cell cytotoxicity, cytotoxicity control for T. brucei MetRS inhibitor project, luminescence, high throughput; AID 624413, 2012; actives 12% (n = 1,400); shares compounds with TbMetRS inhib; Jurkat cells viability, ATP luminescence; inhibition, % at 8.3 µM; in the data active means inhibition above about 15%;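 further: 0% = vehicle and 100% = reference inhibitor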
Tb MetRS inh FP – T. brucei MetRS inhibitors, orthogonal assay for T. brucei MetRS inhibitor project, biochemical, fluorescence polarization | shares compounds with TbMetRS inhib | purified T. brucei MetRS | inhibition, % at 11.9 µM | actives 44% (n = 1,400) | AID 651607, 2012; in the data active means inhibition above about 17%;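 further: 0% = vehicle wells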
* marks the source's active call; other numbers are inactive results; . = no result given. Most compounds without a hit are left out; they make up all but 2.5% or so of the library.

SMILES	TbMetRS inhib	MC4R ag barr	Bfl-1 A1 inh	MC4R antagonist	NLRP3 yeast inh	NALP1 yeast inh	TbMetRS confirm	Jurkat cytotox	Tb MetRS inh FP
COc1ccc(NC(=O)CCC(=O)Nc2cc(OC)c(NC(=O)c3cccs3)cc2OC)cc1	-1	1	1	2	13	18	.	.	.
O=C(CCCOc1ccc(Cl)cc1Cl)NCCCn1ccnc1	6.5*	0	0	15	7	26	18*	-7	11
Cc1ccc(CN2CCC(c3nc4ccc(Cl)cc4[nH]3)CC2)cc1	8.2*	1	1	2	12	9	25*	12	8
COC(=O)c1sc(N)c(C(=O)OC)c1COC(=O)CCNS(=O)(=O)c1ccc(C)cc1	0	-3	0	10	12	13	.	.	.
CC(=O)Nc1cc(-c2ccc(C(=O)N3CCOCC3)cc2)cn2c(-c3ccc(C(C)=O)cc3)cnc12	0	3	.	8	.	.	.	.	.
COc1ccc(NC(=O)CN2CCN(S(=O)(=O)c3cccs3)CC2)cc1Cl	0	-1	0	4	12	.	.	.	.
Clc1ccc(OCc2nnc(SCc3nnc(-c4ccccc4)o3)o2)c(Cl)c1	6.7*	0	0	-3	4	-22	17*	0	5
C=CCNc1ncnc2c1[nH]c1ccccc12	21*	-2	0	3	12	-13	35*	14	15
Cc1ccccc1N(C)S(=O)(=O)c1nnc(NC(=O)c2ccco2)s1	0	-3	0	5	11	20	.	.	.
CC(C)CN1CCC(=O)N([C@H](CO)c2ccccc2)CC1	.	.	0	.	13	-1	.	.	.
Cc1ccc(C)c(OCCn2cc(/C=C(\C#N)C(=O)NCc3cccs3)c3ccccc32)c1	-1	-2	0	1	6	35	.	.	.
COc1cc(Cn2c3ccc(NC(=S)NCc4ccc(C)cc4)cc3c(=O)n2C)ccc1F	7.9*	1	.	2	.	.	28*	1	16
CCOC(=O)CNC(=O)CSc1ccc(-c2nc3ccccc3[nH]2)cn1	9.1*	-1	1	4	5	8	28*	6	10
COC(=O)c1ccc(CSc2nnc(Nc3ccc(C)cc3)s2)o1	7.5*	3	0	9	14	-7	14*	1	8
O=C(c1ccc(-n2cncn2)c([N+](=O)[O-])c1)N1CCN(c2cccc(Cl)c2)CC1	5.8*	-3	0	-6	20	-1	20*	5	6
O=C(CSCc1nc2ccccc2[nH]1)N1CCN(c2cccc(Cl)c2)CC1	13*	-1	0	9	0	24	26*	3	11
COc1cc(/C=N/Nc2cc(C)nc(NS(=O)(=O)c3ccc(C)cc3)n2)ccc1O	0	1	.	10	.	6	.	.	.
Cc1ccccc1NC(=O)c1sc(Cl)nc1-c1ccccc1	0	-2	0	23	16	5	.	.	.
CCc1ccc(NC(=O)C2CCN(S(=O)(=O)c3ccc4c(c3)NC(=O)CO4)CC2)cc1	-1	1	.	-5	23	-1	.	.	.
C=C(C)c1cccc(C(C)(C)NC(=O)NC2CCN(Cc3ccccc3)CC2)c1	-2	3	-1	5	26	11	.	.	.
CCOC(=O)C(/C=C(\C#N)C(=O)OCC)=C(/N)N1CCN(c2ccc(Cl)cc2)CC1	40*	0	1	5	-1	-1	49*	-3	24*
S=c1[nH]nc(CCc2nc3ccccc3[nH]2)n1-c1cccc(Cl)c1	7.7*	-1	0	14	18	-16	14*	-7	1
COCCNC(=O)/C(C#N)=C\c1ccc(CNC(=O)C(=O)Nc2ccc(C)c(C)c2)o1	0	-2	1	5	14	0	.	.	.
CC1(C)C2CC[C@]3(C)C(CC=C4[C@@H]5C[C@](C)(CO)CC[C@]5(C(=O)O)CC[C@]43C)[C@@]2(C)CC[C@@H]1O (stereo partly drawn)	0	0	-1	5	42	.	.	.	.
O=C(Nc1ccccc1)Nc1ccccc1C(=O)NCC1CC1	-1	5	-6	-3	14	-2	.	.	.
SMILES	TbMetRS inhib	MC4R ag barr	Bfl-1 A1 inh	MC4R antagonist	NLRP3 yeast inh	NALP1 yeast inh	TbMetRS confirm	Jurkat cytotox	Tb MetRS inh FP
Cc1ccc(S(=O)(=O)NCc2ccccc2)cc1C(=O)N1CCN(S(=O)(=O)c2ccccc2F)CC1	0	-2	.	0	.	.	.	.	.
Nc1nonc1C(=O)NCCN=Cc1ccccc1O	0	1	0	11	9	1	.	.	.
Nc1c(C(=O)Nc2ccc(S(=O)(=O)N3CCCC3)cc2)sc2nc3cc4c(cc3cc12)CCC4	1	-1	-1	19	.	23	.	.	.
COc1ccc(CN2CCN(Cc3c[nH]c4ccccc34)CC2CCO)c(F)c1 (stereo not drawn)	22*	1	0	1	0	15	42*	3	14
COc1cccc(-c2cnc(C(O)c3cc(F)cc(Cl)c3)[nH]2)c1 (stereo not drawn)	20*	0	.	4	.	.	40*	0	18*
O=C(Nc1ccccc1)c1ccc(=O)n(Cc2cccc(Cl)c2)c1	43*	3	-1	14	19	2	58*	6	28*
CCOC(=O)c1nnn(CC(=O)NC(=O)Nc2ccccc2)c1C(=O)OCC	7.3*	-2	-1	21	20	-6	20*	-8	6
